In ChEMBL document CHEMBL4765453, “Phenanthrolinic analogs of quinolones show antibacterial activity against M. tuberculosis” (Eur J Med Chem, 2020):
Values after ≈ are worked out from the molar mass of the structure shown. Active and inactive are the calls of the source. The calls are words filed in the database; no cut-off is given here.

Experiments:
[1] = tested on: Mycobacterium tuberculosis; assay: Antitubercular activity against Mycobacterium tuberculosis H37Rv measured after 7 days by resazurin microtiter assay; format: functional; conditions: 168 h, time 7 day
Procedure, shortened: (§1)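 Resazurin microtiter assay with two-fold drug dilutions in complete 7H9 broth. Exponential-phase cells are diluted to a final OD600 of 0.005 in 7H9 without Tween. Incubation is 7 days at 37°C, then 0.01% resazurin is added and plates are held 24 h more. MIC is the lowest concentration preventing the blue-to-pink change. Each MIC is determined three times in duplicate experiments.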

[2] = Solubility of compound in water; format: physicochemical; conditions: buffer
[3] = tested on: Mycolicibacterium smegmatis; assay: Antibacterial activity against Mycobacterium smegmatis measured after 7 days by resazurin microtiter assay; format: functional; conditions: 168 h, time 7 day; procedure, shortened: as §1
Mycolicibacterium aurum = assay: Antibacterial activity against Mycobacterium aurum measured after 7 days by resazurin microtiter assay; format: functional; conditions: 168 h, time 7 day; procedure, shortened: as §1
Mycobacterium marinum = assay: Antibacterial activity against Mycobacterium marinum measured after 7 days by resazurin microtiter assay; format: functional; conditions: 168 h, time 7 day; procedure, shortened: as §1
Pseudomonas aeruginosa = assay: Antibacterial activity against Pseudomonas aeruginosa measured after 7 days by resazurin microtiter assay; format: functional; conditions: 168 h, time 7 day
Acinetobacter baumannii = assay: Antibacterial activity against Acinetobacter baumannii measured after 7 days by resazurin microtiter assay; format: functional; conditions: 168 h, time 7 day
Klebsiella aerogenes = assay: Antibacterial activity against Enterobacter aerogenes measured after 7 days by resazurin microtiter assay; format: functional; conditions: 168 h, time 7 day
Enterobacter cloacae = assay: Antibacterial activity against Enterobacter cloacae measured after 7 days by resazurin microtiter assay; format: functional; conditions: 168 h, time 7 day
Staphylococcus aureus = assay: Antibacterial activity against Staphylococcus aureus measured after 7 days by resazurin microtiter assay; format: functional; conditions: 168 h, time 7 day
[4] = tested on: Mycobacterium tuberculosis; assay: Antitubercular activity against Mycobacterium tuberculosis XDR measured after 7 days by resazurin microtiter assay; format: functional; conditions: 168 h, time 7 day; procedure, shortened: as §1
[5] = tested on: Escherichia coli ATCC 25922; assay: Inhibition of DNA gyrase in Escherichia coli ATCC 25922 assessed as elongation of bacterial cells at 2 ug/ml measured after 1.5 hrs by DAPI/FM 4-64 staining based confocal fluorescence microscopic analysis; conditions: dose 2.0 µg/ml
Procedure, shortened: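 E. coli ATCC 25922 is grown in LB, and exponential cultures are treated 1.5 h at 37°C. Cells are washed in PBS, fixed 10 min in 4% PFA, and stained 20 min at room temperature with 2 µg/mL DAPI plus 1 µg/mL FM 4-64. Imaging is by confocal microscopy with a 60x oil objective.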

[6] = tested on: Mycolicibacterium smegmatis; assay: Inhibition of DNA gyrase in Mycobacterium smegmatis assessed as elongation of bacterial cells at 2 ug/ml measured after 6 hrs by DAPI/FM 4-64 staining based confocal fluorescence microscopic analysis; conditions: dose 2.0 µg/ml
Procedure, shortened: (§2)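 M. smegmatis is grown in 7H9, and exponential cultures are treated 6 h at 37°C. Cells are fixed 10 min in 4% PFA in PBS and stained 20 min at room temperature with 2 µg/mL DAPI and 1 µg/mL FM 4-64. Imaging is by confocal microscopy with a 60x oil objective.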

[7] = tested on: Mycolicibacterium smegmatis; assay: Inhibition of DNA gyrase in Mycobacterium smegmatis assessed as segmentation of bacterial cells at 2 ug/ml measured after 6 hrs by DAPI/FM 4-64 staining based confocal fluorescence microscopic analysis; conditions: dose 2.0 µg/ml; procedure, shortened: as §2
[8] = tested on: Mycobacterium tuberculosis; assay: Antitubercular activity against Mycobacterium tuberculosis H37Rv infected in human macrophages assessed as intracellular bacterial load at 0.5 MIC measured after 6 days (reference value: 5.57 to 6.43 logCFU/ml); format: functional, Macrophage; conditions: time 6 day
[9] = tested on: Mycobacterium tuberculosis; assay: Antitubercular activity against Mycobacterium tuberculosis H37Rv infected in human macrophages assessed as intracellular bacterial load at MIC measured after 6 days (reference value: 5.57 to 6.43 logCFU/ml); format: functional, Macrophage; conditions: time 6 day
[10] = tested on: Mycobacterium tuberculosis; assay: Antitubercular activity against Mycobacterium tuberculosis H37Rv infected in human macrophages assessed as intracellular bacterial load at 2 times MIC measured after 6 days (reference value: 5.57 to 6.43 logCFU/ml); format: functional, Macrophage; conditions: time 6 day
[11] = tested on: Mycobacterium tuberculosis; assay: Antitubercular activity against Mycobacterium tuberculosis H37Rv infected in human macrophages assessed as intracellular bacterial load at 4 times MIC measured after 6 days (reference value: 5.57 to 6.43 logCFU/ml); format: functional, Macrophage; conditions: time 6 day
Klebsiella pneumoniae = assay: Antibacterial activity against Klebsiella pneumoniae measured after 7 days by resazurin microtiter assay; format: functional; conditions: 168 h, time 7 day
Vero = assay: Cytotoxicity against African green monkey Vero cells assessed as reduction in cell viability measured after 24 to 48 hrs by Celltiter-glo assay; format: cell-based, Chlorocebus sabaeus
Procedure, shortened: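 Vero cells are grown in DMEM with 10% FBS and seeded at 25000 cells/well. Compound is added at 1% final DMSO, with 24 and 48 h incubation. ATP is read by CellTiter-Glo luminescence. IC50 is the concentration giving a 50% drop in ATP signal versus the DMSO control.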

Macrophage = assay: Cytotoxicity against human macrophages assessed as reduction in cell viability measured after 6 days by Celltiter-glo assay; format: cell-based; conditions: 144 h
Procedure, shortened: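 Infected human macrophages, with or without drug, are incubated 6 days. Viability is checked by visual inspection and by CellTiter-Glo ATP luminescence.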

CCOC(=O)c1cn(CC)c2c(cc(Cl)c3cccnc32)c1=O
MIC90 [1]: 166 µM (≈ 55 µg/mL) | solubility [2]: Insoluble

CC1COc2c(N3CCN(C)CC3)c(F)cc3c(=O)c(C(=O)O)cn1c23 (stereo unspecified) [OFLOXACIN]
MIC90 [1]: 1.73 µM (≈ 0.625 µg/mL) | MIC90 [3]: 3.46 µM (≈ 1.25 µg/mL) | MIC90 (Mycolicibacterium aurum): 3.46 µM (≈ 1.25 µg/mL) | MIC90 (Mycobacterium marinum): 6.92 µM (≈ 2.5 µg/mL) | MIC90 (Pseudomonas aeruginosa): 6.92 µM (≈ 2.5 µg/mL) | MIC90 (Acinetobacter baumannii): 1.73 µM (≈ 0.625 µg/mL) | MIC90 (Klebsiella aerogenes): 0.22 µM (≈ 0.0795 µg/mL) | MIC90 (Enterobacter cloacae): 6.92 µM (≈ 2.5 µg/mL) | MIC90 (Staphylococcus aureus): 1.73 µM (≈ 0.625 µg/mL) | MIC90 [4]: 27.6 µM (≈ 9.97 µg/mL) | inhibition [5]: Active | inhibition [6]: Active | inhibition [7]: Active

CCn1cc(C(=O)O)c(=O)c2ccc3cccnc3c21
MIC90 [1]: 47.1 µM (≈ 12.6 µg/mL) | solubility [2]: Insoluble

COc1c(N2C[C@@H]3CCCN[C@@H]3C2)c(F)cc2c(=O)c(C(=O)O)cn(C3CC3)c12 [MOXIFLOXACIN]
MIC90 [1]: 0.77 µM (≈ 0.309 µg/mL) | Activity [8]: 4.02 log10CFU/ml | Activity [9]: 3.77 log10CFU/ml | Activity [10]: 3.93 log10CFU/ml | Activity [11]: 2.54 log10CFU/ml | MIC90 [4]: 6.16 µM (≈ 2.47 µg/mL)

CCn1cc(C(=O)O)c(=O)c2cc([N+](=O)[O-])c3cccnc3c21
MIC90 [1]: 5.84 µM (≈ 1.83 µg/mL) | MIC90 [3]: 21.4 µM (≈ 6.69 µg/mL) | MIC90 (Mycolicibacterium aurum): 10.7 µM (≈ 3.34 µg/mL) | MIC90 (Mycobacterium marinum): 1.3 µM (≈ 0.407 µg/mL) | MIC90 (Pseudomonas aeruginosa): > 100 µM | MIC90 (Acinetobacter baumannii): 93.4 µM (≈ 29.2 µg/mL) | MIC90 (Klebsiella aerogenes): 42.7 µM (≈ 13.4 µg/mL) | MIC90 (Enterobacter cloacae): > 275 µM | MIC90 (Staphylococcus aureus): 10.7 µM (≈ 3.34 µg/mL) | MIC90 (Klebsiella pneumoniae): > 275 µM | Activity (Vero; chlorocebus sabaeus, vero, time 24-48 hrs): Non-Toxic | Activity (Macrophage; human, macrophage, time 6 day): Non-Toxic | Activity [8]: 4.19 log10CFU/ml | Activity [9]: 3.69 log10CFU/ml | Activity [10]: 3.21 log10CFU/ml | Activity [11]: 3.24 log10CFU/ml | solubility [2]: Insoluble

CCn1cc(C(N)=O)c(=O)c2cc([N+](=O)[O-])c3cccnc3c21
MIC90 [1]: 1.25 µM (≈ 0.39 µg/mL) | solubility [2]: Insoluble

CCOC(=O)c1c[nH]c2c(ccc3c([N+](=O)[O-])cc[n+]([O-])c32)c1=O
MIC90 [1]: 39.5 µM (≈ 13 µg/mL) | solubility [2]: Insoluble

Cn1cc(C(N)=O)c(=O)c2cc([N+](=O)[O-])c3cccnc3c21
MIC90 [1]: 1.4 µM (≈ 0.418 µg/mL) | solubility [2]: Insoluble

CCOC(=O)c1cn(C)c2c(cc(Cl)c3cccnc32)c1=O
MIC90 [1]: 329 µM (≈ 104 µg/mL) | solubility [2]: Insoluble

CCn1cc(C(=O)O)c(=O)c2cc(Br)c3cccnc3c21
MIC90 [1]: 9.39 µM (≈ 3.26 µg/mL) | solubility [2]: Insoluble

CCOC(=O)c1c[nH]c2c(cc([N+](=O)[O-])c3cccnc32)c1=O
MIC90 [1]: 329 µM (≈ 103 µg/mL) | solubility [2]: Insoluble

CCn1cc(C(=O)Nc2ccccc2)c(=O)c2cc([N+](=O)[O-])c3cccnc3c21
MIC90 [1]: 275 µM (≈ 107 µg/mL) | solubility [2]: Insoluble

CO[C@H]1/C=C/O[C@@]2(C)Oc3c(C)c(O)c4c(O)c(c(/C=N/N5CCN(C)CC5)c(O)c4c3C2=O)NC(=O)/C(C)=C\C=C\[C@H](C)[C@H](O)[C@@H](C)[C@@H](O)[C@@H](C)[C@H](OC(C)=O)[C@@H]1C [RIFAMPIN]
MIC90 [1]: 0.76 µM (≈ 0.625 µg/mL)

CCOC(=O)c1cn(C)c2c(cc([N+](=O)[O-])c3cccnc32)c1=O
MIC90 [1]: 1.21 µM (≈ 0.396 µg/mL) | MIC90 [3]: > 100 µM | MIC90 (Mycolicibacterium aurum): > 100 µM | MIC90 (Mycobacterium marinum): 0.15 µM (≈ 0.0491 µg/mL) | MIC90 (Pseudomonas aeruginosa): > 100 µM | MIC90 (Acinetobacter baumannii): > 100 µM | MIC90 (Klebsiella aerogenes): 309 µM (≈ 101 µg/mL) | MIC90 (Enterobacter cloacae): > 275 µM | MIC90 (Staphylococcus aureus): > 275 µM | MIC90 (Klebsiella pneumoniae): > 275 µM | IC50 (Vero; Chlorocebus sabaeus, Vero): > 50 µg/mL | IC50 (Macrophage; Homo sapiens, Macrophage): > 50 µg/mL | Activity [8]: 4.22 log10CFU/ml | Activity [9]: 3.63 log10CFU/ml | Activity [10]: 3.45 log10CFU/ml | Activity [11]: 3.06 log10CFU/ml | MIC90 [4]: 1.21 µM (≈ 0.396 µg/mL) | solubility [2]: Insoluble

Cn1cc(C(=O)NN)c(=O)c2cc([N+](=O)[O-])c3cccnc3c21
MIC90 [1]: 20.8 µM (≈ 6.51 µg/mL) | solubility [2]: Insoluble

CCn1cc(C(=O)O)c(=O)c2ccc(C)nc21 [NALIDIXIC ACID]
MIC [1]: > 50 µM
